Measured values as given in ChEMBL document CHEMBL3272292, “2-(2-Aminoethylamino)-1,2-diphenylethanol derivatives, a new class of topical antiinflammatory agents” (1977).

How the values were obtained:
Format in all cases: functional
Rattus norvegicus [1] = assay: Antiinflammatory activity in immature rat assessed as inhibition of cantharidin-induced inflammation at 888 ug administered topically to outer surface of ear after 72 hrs relative to control
Method in brief: (§1)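 Test compounds applied topically to outer ear surface together with cantharidin, groups of 8-10 immature rats (50-60 g). Controls: vehicle-only group and cantharidin-only group. […] Significance vs irritant group by Student's t test or Fieller's theorem.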

Rattus norvegicus [2] = assay: Antiinflammatory activity in immature rat assessed as inhibition of cantharidin-induced inflammation at 924 ug administered topically to outer surface of ear after 72 hrs relative to control; method in brief: as §1
Rattus norvegicus [3] = assay: Antiinflammatory activity in immature rat assessed as inhibition of cantharidin-induced inflammation at 400 ug administered topically to outer surface of ear after 72 hrs relative to control; method in brief: as §1
Rattus norvegicus [4] = assay: Antiinflammatory activity in immature rat assessed as inhibition of cantharidin-induced inflammation at 100 ug administered topically to outer surface of ear after 72 hrs relative to control; method in brief: as §1
Rattus norvegicus [5] = assay: Antiinflammatory activity in immature rat assessed as inhibition of cantharidin-induced inflammation at 50 ug administered topically to outer surface of ear after 72 hrs relative to control; method in brief: as §1
Rattus norvegicus [6] = assay: Antiinflammatory activity in immature rat assessed as inhibition of cantharidin-induced inflammation at 200 ug administered topically to outer surface of ear after 72 hrs relative to control; method in brief: as §1
Rattus norvegicus [7] = assay: Antiinflammatory activity in immature rat assessed as inhibition of cantharidin-induced inflammation at 800 ug administered topically to outer surface of ear after 72 hrs relative to control; method in brief: as §1
Rattus norvegicus [8] = assay: Antiinflammatory activity in rat assessed as reduction in dry ganuloma tissue surrounding implanted cotton pellet at 1000 ug per pellet after 72 hrs relative to control; design: scale not given: the % may be the effect or the level left
Method in brief: (§2)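 Compound dissolved in ethanol, applied to cotton pellets and dried at room temperature. Two pellets implanted sc per rat, ten rats per dose group. Pellets removed at autopsy 72 h later. Activity read as reduction in dry granuloma tissue around pellets vs control group. Significance by Student's t test or Fieller's theorem.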

Rattus norvegicus [9] = assay: Antiinflammatory activity in rat assessed as reduction in dry ganuloma tissue surrounding implanted cotton pellet at 8000 ug per pellet after 72 hrs relative to control; design: scale not given: the % may be the effect or the level left; method in brief: as §2
Rattus norvegicus [10] = assay: Antiinflammatory activity in rat assessed as reduction in dry ganuloma tissue surrounding implanted cotton pellet at 4000 ug per pellet after 72 hrs relative to control; design: scale not given: the % may be the effect or the level left; method in brief: as §2
Rattus norvegicus [11] = assay: Antiinflammatory activity in rat assessed as reduction in dry ganuloma tissue surrounding implanted cotton pellet at 2000 ug per pellet after 72 hrs relative to control; design: scale not given: the % may be the effect or the level left; method in brief: as §2
Rattus norvegicus [12] = assay: Antiinflammatory activity in rat assessed as reduction in dry ganuloma tissue surrounding implanted cotton pellet at 10 ug per pellet after 72 hrs relative to control; design: scale not given: the % may be the effect or the level left; method in brief: as §2
Rattus norvegicus [13] = assay: Antiinflammatory activity in immature rat assessed as inhibition of cantharidin-induced inflammation at 20 ug administered topically to outer surface of ear after 72 hrs relative to control; method in brief: as §1
Rattus norvegicus [14] = assay: Antiinflammatory activity in immature rat assessed as inhibition of cantharidin-induced inflammation at 40 ug administered topically to outer surface of ear after 72 hrs relative to control; method in brief: as §1
Rattus norvegicus [15] = assay: Antiinflammatory activity in rat assessed as reduction in dry ganuloma tissue surrounding implanted cotton pellet at 80 ug per pellet after 72 hrs relative to control; design: scale not given: the % may be the effect or the level left; method in brief: as §2
Rattus norvegicus [16] = assay: Antiinflammatory activity in immature rat assessed as inhibition of cantharidin-induced inflammation at 80 ug administered topically to outer surface of ear after 72 hrs relative to control; method in brief: as §1
Rattus norvegicus [17] = assay: Antiinflammatory activity in immature rat assessed as inhibition of cantharidin-induced inflammation at 10 ug administered topically to outer surface of ear after 72 hrs relative to control; method in brief: as §1
Rattus norvegicus [18] = assay: Antiinflammatory activity in rat assessed as reduction in dry ganuloma tissue surrounding implanted cotton pellet at 40 ug per pellet after 72 hrs relative to control; design: scale not given: the % may be the effect or the level left; method in brief: as §2
Rattus norvegicus [19] = assay: Antiinflammatory activity in rat assessed as reduction in dry ganuloma tissue surrounding implanted cotton pellet at 20 ug per pellet after 72 hrs relative to control; design: scale not given: the % may be the effect or the level left; method in brief: as §2
Rattus norvegicus [20] = assay: Antiinflammatory activity in immature rat assessed as inhibition of cantharidin-induced inflammation at 5 ug administered topically to outer surface of ear after 72 hrs relative to control; method in brief: as §1

CC12C(=O)N(CCNC(c3ccccc3)C(O)c3ccccc3)C(=O)C1(C)C1CCC2O1 (stereo not drawn)
inhibition (INH) (Rattus norvegicus [1]): 0%

CC1(C(=O)O)C2CCC(O2)C1(C)C(=O)NCCNC(c1ccccc1)C(O)c1ccccc1 (stereo not drawn)
inhibition (INH) (Rattus norvegicus [2]): 67%

O[C@@H](c1ccccc1)[C@@H](NCCN[C@@H](c1ccccc1)[C@@H](O)c1ccccc1)c1ccccc1
inhibition (INH) (Rattus norvegicus [3]): 5% | inhibition (INH) (Rattus norvegicus [4]): 0% | inhibition (INH) (Rattus norvegicus [5]): 14% | inhibition (INH) (Rattus norvegicus [6]): 17% | inhibition (INH) (Rattus norvegicus [7]): 0%

NCCN[C@@H](c1ccccc1)[C@@H](O)c1ccccc1 (racemic)
Activity (Rattus norvegicus [8]): 19% | inhibition (INH) (Rattus norvegicus [3]): 72% | inhibition (INH) (Rattus norvegicus [4]): 19% | Activity (Rattus norvegicus [9]): 49% | inhibition (INH) (Rattus norvegicus [5]): 19% | inhibition (INH) (Rattus norvegicus [6]): 46% | Activity (Rattus norvegicus [10]): 44% | inhibition (INH) (Rattus norvegicus [7]): 88% | Activity (Rattus norvegicus [11]): 28%

NCCN[C@@H](c1ccccc1)[C@H](O)c1ccccc1 (racemic)
inhibition (INH) (Rattus norvegicus [3]): 56% | inhibition (INH) (Rattus norvegicus [4]): 7% | inhibition (INH) (Rattus norvegicus [6]): 9% | inhibition (INH) (Rattus norvegicus [7]): 88%

CN(C)CCN[C@@H](c1ccccc1)[C@@H](O)c1ccccc1 (racemic)
inhibition (INH) (Rattus norvegicus [3]): 0% | inhibition (INH) (Rattus norvegicus [4]): 0% | inhibition (INH) (Rattus norvegicus [5]): 0% | inhibition (INH) (Rattus norvegicus [6]): 8% | inhibition (INH) (Rattus norvegicus [7]): 0%

NCCN[C@@H](c1ccccc1)[C@@H](O)c1ccc(Cl)cc1 (racemic)
inhibition (INH) (Rattus norvegicus [3]): 64% | inhibition (INH) (Rattus norvegicus [4]): 23% | inhibition (INH) (Rattus norvegicus [5]): 20% | inhibition (INH) (Rattus norvegicus [6]): 35% | inhibition (INH) (Rattus norvegicus [7]): 90%

NCCN[C@@H](c1ccc(Cl)cc1)[C@@H](O)c1ccccc1 (racemic)
inhibition (INH) (Rattus norvegicus [3]): 35% | inhibition (INH) (Rattus norvegicus [4]): 0% | inhibition (INH) (Rattus norvegicus [5]): 3% | inhibition (INH) (Rattus norvegicus [6]): 12% | inhibition (INH) (Rattus norvegicus [7]): 89%

NCCCN[C@@H](c1ccccc1)[C@@H](O)c1ccccc1 (racemic)
inhibition (INH) (Rattus norvegicus [3]): 29% | inhibition (INH) (Rattus norvegicus [4]): 8% | inhibition (INH) (Rattus norvegicus [5]): 0% | inhibition (INH) (Rattus norvegicus [6]): 21% | inhibition (INH) (Rattus norvegicus [7]): 51%

CC(=O)NCCN(C(C)=O)[C@@H](c1ccccc1)[C@@H](O)c1ccccc1 (racemic)
inhibition (INH) (Rattus norvegicus [3]): 0% | inhibition (INH) (Rattus norvegicus [4]): 11% | inhibition (INH) (Rattus norvegicus [5]): 0% | inhibition (INH) (Rattus norvegicus [6]): 9% | inhibition (INH) (Rattus norvegicus [7]): 40%

CC(=O)NCCN[C@@H](c1ccccc1)[C@@H](O)c1ccccc1 (racemic)
inhibition (INH) (Rattus norvegicus [3]): 3% | inhibition (INH) (Rattus norvegicus [4]): 3% | inhibition (INH) (Rattus norvegicus [5]): 0% | inhibition (INH) (Rattus norvegicus [6]): 0% | inhibition (INH) (Rattus norvegicus [7]): 5%

CC(=O)NCCN(C(C)=O)[C@@H](c1ccccc1)[C@@H](OC(C)=O)c1ccccc1 (racemic)
inhibition (INH) (Rattus norvegicus [3]): 13% | inhibition (INH) (Rattus norvegicus [4]): 13% | inhibition (INH) (Rattus norvegicus [5]): 6% | inhibition (INH) (Rattus norvegicus [6]): 7% | inhibition (INH) (Rattus norvegicus [7]): 0%

NCCN[C@@H](c1ccc(Cl)cc1)[C@@H](O)c1ccc(Cl)cc1 (racemic)
inhibition (INH) (Rattus norvegicus [3]): 15% | inhibition (INH) (Rattus norvegicus [4]): 10% | inhibition (INH) (Rattus norvegicus [5]): 16% | inhibition (INH) (Rattus norvegicus [6]): 16% | inhibition (INH) (Rattus norvegicus [7]): 17%

Cc1ccc([C@H](O)[C@@H](NCCN)c2ccccc2)cc1 (racemic)
inhibition (INH) (Rattus norvegicus [3]): 53% | inhibition (INH) (Rattus norvegicus [4]): 9% | inhibition (INH) (Rattus norvegicus [5]): 12% | inhibition (INH) (Rattus norvegicus [6]): 5% | inhibition (INH) (Rattus norvegicus [7]): 68%

CN(C)CCCN[C@@H](c1ccccc1)[C@@H](O)c1ccccc1 (racemic)
inhibition (INH) (Rattus norvegicus [3]): 9% | inhibition (INH) (Rattus norvegicus [4]): 0% | inhibition (INH) (Rattus norvegicus [5]): 9% | inhibition (INH) (Rattus norvegicus [6]): 16% | inhibition (INH) (Rattus norvegicus [7]): 32%

NCCCCN[C@@H](c1ccccc1)[C@@H](O)c1ccccc1 (racemic)
inhibition (INH) (Rattus norvegicus [3]): 54% | inhibition (INH) (Rattus norvegicus [4]): 5% | inhibition (INH) (Rattus norvegicus [5]): 10% | inhibition (INH) (Rattus norvegicus [6]): 37% | inhibition (INH) (Rattus norvegicus [7]): 87%

CNCCN[C@@H](c1ccccc1)[C@@H](O)c1ccccc1 (racemic)
inhibition (INH) (Rattus norvegicus [3]): 6% | inhibition (INH) (Rattus norvegicus [4]): 20% | inhibition (INH) (Rattus norvegicus [5]): 15% | inhibition (INH) (Rattus norvegicus [6]): 20% | inhibition (INH) (Rattus norvegicus [7]): 26%

CN(CCN)[C@@H](c1ccccc1)[C@@H](O)c1ccccc1 (racemic)
inhibition (INH) (Rattus norvegicus [3]): 11% | inhibition (INH) (Rattus norvegicus [4]): 8% | inhibition (INH) (Rattus norvegicus [5]): 0% | inhibition (INH) (Rattus norvegicus [6]): 1% | inhibition (INH) (Rattus norvegicus [7]): 41%

CC(C)=NCCN[C@@H](c1ccccc1)[C@@H](O)c1ccccc1 (relative stereo)
inhibition (INH) (Rattus norvegicus [3]): 59% | inhibition (INH) (Rattus norvegicus [4]): 13% | inhibition (INH) (Rattus norvegicus [5]): 14% | inhibition (INH) (Rattus norvegicus [6]): 10% | inhibition (INH) (Rattus norvegicus [7]): 87%

NCCNC(c1ccccc1)C(O)c1ccccc1 (single isomer, unassigned; (+))
inhibition (INH) (Rattus norvegicus [3]): 29% | inhibition (INH) (Rattus norvegicus [4]): 2% | inhibition (INH) (Rattus norvegicus [6]): 0% | inhibition (INH) (Rattus norvegicus [7]): 96%

NCCNC(c1ccccc1)C(O)c1ccccc1 (stereo in doubt; 8a)
inhibition (INH) (Rattus norvegicus [3]): 51% | inhibition (INH) (Rattus norvegicus [4]): 1% | inhibition (INH) (Rattus norvegicus [5]): 7% | inhibition (INH) (Rattus norvegicus [6]): 19% | inhibition (INH) (Rattus norvegicus [7]): 87%

C[C@@H]1C[C@H]2[C@@H]3CCC4=CC(=O)C=C[C@]4(C)[C@@]3(F)[C@@H](O)C[C@]2(C)[C@@]1(O)C(=O)CO [DEXAMETHASONE]
Activity (Rattus norvegicus [12]): 16% | inhibition (INH) (Rattus norvegicus [13]): 30% | inhibition (INH) (Rattus norvegicus [14]): 53% | Activity (Rattus norvegicus [15]): 49% | inhibition (INH) (Rattus norvegicus [16]): 76% | inhibition (INH) (Rattus norvegicus [17]): 25% | Activity (Rattus norvegicus [18]): 34% | Activity (Rattus norvegicus [19]): 28% | inhibition (INH) (Rattus norvegicus [20]): 17%
